According to PMC3970594 (Memórias do Instituto Oswaldo Cruz, 2013):
Like-named read-outs stand apart in the source and are kept apart here.

What was measured:
[1] = ref Rees et al. (1980), cited from earlier work
[2] = system: L. (L.) infantum chagasi promastigotes; assay: L.; assay type: cell-based, Leishmania (Leishmania) infantum chagasi; conditions: evaluation of the IC50
Outline: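 Promastigotes (MHOM/BR/1972/LD; M-199 with 10% FBS, 0.25% haemin) were seeded at 1 × 10⁶ cells/well. Two-fold serial dilutions were applied for 24 h at 24 °C. MTT was added for 4 h at 24 °C, formazan was dissolved in 10% SDS for 18 h, and OD was read at 570 nm. Viability was normalised to untreated promastigotes (100%). IC50 came from a sigmoid dose-response fit, three experiments in duplicate.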

[3] = system: intracellular L. (L.) infantum chagasi amastigotes; assay: Activity against intracellular amastigotes in infected peritoneal macrophages; assay type: cell-based, Leishmania (Leishmania) infantum chagasi; conditions: ratio of IC50 promastigotes to amastigotes
Outline: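 For amastigotes, BALB/c peritoneal macrophages were plated on coverslips at 4 × 10⁵/well for 24 h. They were infected with hamster-spleen amastigotes at 10:1 for 24 h and washed. Compound was added for 5 days at 37 °C, 5% CO₂. Giemsa counts in 400 macrophages (untreated = 100%) gave a sigmoid-fit IC50, two experiments in duplicate.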

[4] = ref Chakravarti & Sem Gupta 1950, cited from earlier work
[5] = system: L. (L.) infantum chagasi amastigotes; assay: Treatment of L.; assay type: in vivo, BALB/c mice; conditions: 50 mg Sb5+/kg/day i.p., four consecutive days
Outline: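 Female BALB/c mice (20-24 g) were infected i.v. by the retro-bulbar route with 1-2 x 10⁷ hamster-spleen amastigotes/150 µL. From day 7, groups of 4 received 50 mg Sb⁵⁺/kg/day i.p. for four consecutive days; controls received PBS. Mice were euthanised two weeks post-infection and liver and spleen were weighed. Amastigotes per 400 nuclei on Giemsa imprints × organ weight (g) gave Leishman-Donovan units.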

Compound: O.O.O.O.O.O.O.O.O.O=C([O-])[C@@H]1[O][Sb](=[O])([O][Sb]2(=[O])[O][C@H]([C@H](O)CO)[C@H](O)[C@H](C(=O)[O-])[O]2)[O][C@H]([C@H](O)CO)[C@@H]1O.[Na+].[Na+].[Na+] (some centres unmarked) [sodium stibogluconate]
- excreted in the urine ([1]; administered intravenously, after 6 h): 96%
- excreted in the urine ([1]; intramuscular injection, after 6-8 h): 80-91%

Compound: meglumine antimoniate [MA]
- susceptibility of promastigotes [2]: not susceptible
- fold more active against amastigotes than against promastigotes [3]: 680 fold
- time to complete elimination after administration ([4]; healthy individuals, renal excretion): 24 h
- antimony in the urine 36 h after drug administration ([4]; ill patients (VL), 36 h): traces of antimony were still observed in the urine
- parasite burden in the spleen, mean (SD) ([5]; untreated control 41.69 (8.60)): 32.17 (19.20) amastigotes per gram
- parasite burden in the liver, mean (SD) ([5]; untreated control 3,331 (1,745)): 2,696 (1,472) amastigotes per gram
